Source: PubChem (Johns Hopkins Ion Channel Center)
KCNK9 inh: human KCNK9 channel inhibition | AID 488922 | Q9NPC2 | B-score at 10 µM | HEK293 KCNK9, FluxOR thallium flux fluorescence; hits give low values | 310,000 compounds, 1.2% hits;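 active = ratio B-score over 3 SD below the library mean, with starting fluorescence within 5 SD of its mean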;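 also: negative B-score means less thallium flux so channel inhibition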
hERG protect: hERG (human) protection from proarrhythmic block; AID 1511; CHO-hERG, FluxOR thallium flux, dofetilide IC70 present; activation (rescue from dofetilide block), less the hit threshold, % at 10 µM; 310,000 compounds, 0.51% hits;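 active = activation above the mean of controls blocked by dofetilide plus 5 SD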;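 also: thallium influx through hERG after potassium depolarization seen as dye fluorescence rise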
KCNK3 block: human KCNK3 channel inhibition, primary screen; B-score at 10 µM; O14649; AID 602410; 340,000 compounds, 0.84% hits; CHO-KCNK3 thallium flux, FluxOR fluorescence; hits give low values;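 active = B-score under library mean minus 4 SD, starting fluorescence ratio at most library mean plus 5 SD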;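 also: more negative B-score means stronger inhibition of thallium flux through KCNK3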
Target sequence (O14649 whole entry, looked up): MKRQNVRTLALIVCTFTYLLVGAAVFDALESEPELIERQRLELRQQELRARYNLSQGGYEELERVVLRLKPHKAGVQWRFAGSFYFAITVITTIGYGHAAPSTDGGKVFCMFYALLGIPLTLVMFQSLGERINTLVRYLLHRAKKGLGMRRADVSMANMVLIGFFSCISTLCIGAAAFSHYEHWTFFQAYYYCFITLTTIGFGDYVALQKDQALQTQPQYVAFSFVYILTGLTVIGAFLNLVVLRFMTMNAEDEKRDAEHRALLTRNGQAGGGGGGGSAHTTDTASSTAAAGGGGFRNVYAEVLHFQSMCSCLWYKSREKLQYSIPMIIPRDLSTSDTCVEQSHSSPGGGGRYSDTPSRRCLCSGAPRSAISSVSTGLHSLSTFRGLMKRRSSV
KCNQ1 inh: blocks the human KCNQ1 potassium channel. P51787. CHO-K1 KCNQ1, FluxOR thallium flux fluorescence; hits give high values. B-score at 10 µM. 310,000 compounds, 1.3% hits. AID 2642;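 active = compounds whose thallium flux B-score, printed positive for inhibition, exceeds three library SD while starting fluorescence stays within three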;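 also: channel opened by potassium depolarization with thallium stimulus after 20 min compound exposure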
KCNQ1 act: potentiators or activators of human KCNQ1 potassium channel. P51787. CHO-K1 KCNQ1, thallium flux FluxOR fluorescence; hits give high values. B-score at 10 µM. 310,000 compounds, 0.35% hits. AID 2648;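 active = fluorescence ratio B-score, a plate-corrected score, at least three library SD, with initial intensity B-score within 5 SD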
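assay system = KCNQ1-transfected CHO-K1 cells | medium = assay buffer with matched DMSO | probe or stimulus = depolarizing K+/Tl+ stimulus, K2SO4 and Tl2SO4 each 12.5 mM in 5x stock | dosing = single dose | incubation = dye 90 min, compound 20 min, room temperature | detection = kinetic FluxOR fluorescence, 10 s baseline plus 110 s post-stimulus | evaluation = ratio B score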
Kir21 inh: blocks the mouse Kir2.1 inward-rectifier potassium channel. HEK293-Kir2.1, FluxOR thallium flux fluorescence; hits give low values. B-score at 10 µM. 310,000 compounds, 0.85% hits;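 active = fluorescence ratio B-score at or below minus 3 SD of library scores, with starting-brightness B-score within 2 SD, cut at about -4.2 in these data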;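 also: channel flux triggered by added potassium and thallium sulfate stimulus; B-score of peak minus minimum fluorescence over baseline after thallium stimulus; more negative B-score means stronger Kir2.1 block with less thallium influx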
Starred values were filed as active, the others as inactive; i = inactive; . = not tested or not shown. Most compounds without a hit are left out; they make up all but 3.8% or so of the library.

SMILES | KCNK9 inh | hERG protect | KCNK3 block | KCNQ1 inh | KCNQ1 act | Kir21 inh
CCOc1ccccc1OCC(=O)Nc1ccc(Cl)cc1C(=O)c1ccccc1 | i | -5.7 | i | 6* | i | -1.93
COc1ccc(CNCCc2cccc(F)c2)c2ccccc12 | i | -11.4 | . | i | i | -18.2*
COc1ccc2c(c1)/C(=C/c1cnc[nH]1)C(=O)N2 | i | 1.4 | i | i | 8* | 0.57
CCCn1c(C)cc(C=O)c1C | i | 5.6* | i | i | i | 0.25
COc1cccc(C2=NOC(C(=O)N3CCC4(CC3)OCCO4)C2)c1 (configuration not stated) | i | -8.6 | i | i | i | 1.06
Cc1ccc(-c2cc(-c3ccc(C)cc3)[n+](-c3ccc(C(=O)[O-])cc3)c(-c3ccc(C)cc3)c2)cc1 | i | -47.5 | i | 8* | i | -8.16*
CC(=O)O[C@H]1C[C@@H]2CC[C@@H]3[C@H](CC[C@]4(C)C(=O)CC[C@@H]34)[C@@]2(C)C[C@@H]1OC(C)=O | . | . | i | . | . | .
CCN1CCN(c2cc(N3CCCC3)c([N+](=O)[O-])cc2F)CC1 | i | -5.8 | i | i | i | -4.24*
CC(C)n1cc(C(=O)N(CC(=O)NC(C)(C)C)Cc2ccccc2)cn1 | i | -2.5 | i | i | i | 1.2
CN1CCN(c2ccc([N+](=O)[O-])c3no[n+]([O-])c23)CC1 | i | -36.3 | i | 10* | i | -6.62
CCOC(=O)c1ccc(-[n+]2c(-c3ccccc3)cc(-c3ccccc3)cc2-c2ccccc2)cc1 | i | -40.7 | i | 12* | i | -11.3*
Cc1cccc(CN2CCN(Cc3ccc(Cl)cc3)CC2)c1 | i | -11.2 | i | i | i | -12*
c1ccc2c(c1)CC1CNCc3cccc(c31)S2 (configuration not stated) | i | -7.9 | i | i | i | -8.12*
CC(C)C(=O)c1cn(Cc2ccc(C#N)cc2)c2ccccc12 | -6.92* | -6.1 | i | i | i | 1.28
O[C@@H]1CCCN2CCc3c([nH]c4ccccc34)[C@H]12 | i | -3.5 | i | i | i | 0.39
Nc1ccc(Cc2ccc(N)cc2)cc1 | . | . | i | . | . | .
Cn1cccc1/C=C1\C(=O)NC(=O)N(Cc2ccco2)C1=O | i | -9.1 | i | i | i | 1.11
NC(N)=N/N=C/c1ccc(N2CCOCC2)cc1 | i | -13.5 | i | i | i | -0.94
Nc1ccccc1-[n+]1c(-c2ccccc2)cc(-c2ccccc2)cc1-c1ccccc1 | i | -16.9 | i | 7* | i | -5.78*
CNc1ccc2oc(C[C@H]3O[C@@]4(CC[C@H]3C)O[C@H]([C@H](C)C(=O)c3ccc[nH]3)[C@H](C)C[C@H]4C)nc2c1C(=O)O | i | -4.7 | i | i | 38* | 0
COC(=O)C(O)(c1c(C)[nH]c2ccccc12)C(F)(F)F (configuration not stated) | . | . | i | . | . | .
C=CCn1c(O)c(/C=C2/C=c3ccccc3=N2)c(=O)[nH]c1=S | i | 34.7* | i | i | i | -1.5
OC(c1cccc(Cl)c1)(c1cccc(Cl)c1)C1CN2CCC1CC2 (configuration not stated) | i | -25.2 | i | i | i | -4.65*
O=C(CCN1CC2CCC(CC2)C1)c1cccs1 | . | . | i | . | . | .
CCOC1=C(N2CC2)C(=O)C(OCC)=C(N2CC2)C1=O | . | . | i | . | . | .
SMILES | KCNK9 inh | hERG protect | KCNK3 block | KCNQ1 inh | KCNQ1 act | Kir21 inh
CN1CCN(S(=O)(=O)c2cnc(Cl)c(Br)c2)CC1 | i | -7.8 | i | i | i | 0.81
CCCCn1c(=O)c(C(=O)NCc2ccccc2)c(O)c2ccccc21 | i | -1.6 | i | 8* | i | -1.19
O=C(Cn1cc(C(=O)c2ccccc2)c2ccccc21)NCc1ccco1 | -8.98* | -8.1 | i | i | i | -1.14
O=c1[nH]c(=O)n(-c2ccc(F)cc2)c(O)c1/C=C1\C=Nc2ccccc21 | i | -8.5 | i | 9* | i | 0.48
Cc1ccc2c(c1)C1CN(C)CCC1N2C(=O)c1cn(-c2ccccc2)nc1-c1ccccc1 (configuration not stated) | i | -17.8 | i | i | i | -0.7
CCOC(=O)c1cccc(-[n+]2c(-c3ccccc3)cc(-c3ccccc3)cc2-c2ccccc2)c1 | i | -38.1 | i | 13* | i | -10.9*
Nc1ccccc1C(=O)OCC(=O)N1CCc2ccccc21 | i | -3.2 | i | i | i | 0.07
O=C1CC(=O)N(c2ccccc2)C(=O)N1 | . | . | i | . | . | .
CN(C)c1ccc(/C=C/[N+](=O)[O-])cc1 | i | -17.2 | i | 12* | i | -6.27*
CC(=O)C1C2c3ccccc3O[C@@]1(C)N=c1s/c(=C/c3ccoc3)c(=O)n12 (some centres not stated) | i | -4.9 | i | 7* | i | -1.04
N#CC(C#N)=Cc1ccc(-c2ccccc2F)o1 | . | . | i | . | . | .
CN1C(=O)/C(=C/c2ccc(Cl)s2)C(=O)NC1=S | i | 5.2* | i | i | i | 0.27
C=CC[N+]1(C)C2CCC1CC(O)C2 (configuration not stated) | i | 6.2* | i | i | i | 0.75
CCCCn1c(O)c(/C=N/N2CCCCC2c2cccnc2)c(=O)[nH]c1=S (configuration not stated) | i | -3.3 | i | i | i | -1.06
CN1CSC(=S)N(C)C1 | i | -28.7 | i | 13* | i | 0.11
COc1ccc(Cc2nccc3cc(OC)c(OC)cc23)cc1OC | i | -16.4 | i | i | i | -8.28*
COc1ccc(OC)c(CN2CCN(C(=O)Cc3ccccc3)CC2)c1 | i | -2.6 | i | i | i | -1.3
CCOP(=S)(OCC)Oc1nc(Cl)c(Cl)cc1Cl | . | . | -9.1* | . | . | .
O=P(Nc1cccc(Cl)c1)(Oc1ccccc1)Oc1ccccc1 | -7.59* | -49.2 | i | 6* | i | -0.01
CCCC[n+]1cc(=N)o[n-]1 | i | -9.9 | i | i | i | -0.55
COC(=O)C1=C(c2c(C)noc2C)C[C@@H]2CC[C@H]1N2C(=O)NCC1CC1 | . | . | i | . | . | .
CCc1c(C)nc(N)nc1N1N=C1SCCOc1ccccc1 | i | 8.2* | i | i | i | 1.33
